# Measured values reported in article PMC5759846 (Infection and Drug Resistance, 2018).
# Assays:
# [1] = Serum teicoplanin trough concentration; type: in vivo, Chinese patients; details: day 4
# Method in brief: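 Day-4 serum (2–3 mL, additive-free tubes, spun 3,500 rpm 10 min) drawn 30 min before maintenance dose; trough measured by HPLC. Cure or failure judged days 5–7 after last dose from symptoms, laboratory and bacteriological findings. Target 15–30 mg/L; mean ± SD.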
# [2] = introduction; ref [15]–[17]; cited from earlier work
# [3] = introduction; ref [15]–[17]; cited from earlier work; remark: listed apart in the source
# [4] = Group B, n=30, loading 400 mg q12h x3, maintenance 400 mg/day
# [5] = Group C, n=17, loading 400 mg q12h x2, maintenance 200 mg/day
# [6] = Group D, n=30, loading 400 mg q12h x1-3, maintenance 200 mg/day
substance,measurement,setting,value
teicoplanin,Mean teicoplanin Cmin for a failure,"[1]; 38 patients with failed response, all groups, mean ± SD, SD",10.01 ± 2.37 mg/L
same,Mean teicoplanin Cmin for a successful response,"[1]; 75 patients with clinical cure, all groups, mean ± SD, SD",18.92 ± 5.12 mg/L
same,Proportion of patients achieving target range Cmin 15–30 mg/L,[1]; [4],66.67%
same,Proportion of patients with Cmin 10–30 mg/L,[1]; [4],86.67%
same,Proportion of patients achieving target range Cmin 15–30 mg/L,[1]; [5],70.59%
same,Proportion of patients with Cmin 10–30 mg/L,[1]; [5],88.23%
same,Proportion of patients achieving target range Cmin 15–30 mg/L,[1]; [6],23.33%
same,Proportion of patients with Cmin 10–30 mg/L,[1]; [6],70%
same,elimination half-life,[2],30 to 180 h
same,plasma protein-binding rate,[3],over 90%
